Tests used:
UO-31 = assay: Cytotoxicity against human UO31 cells at 10 uM after 48 hrs by MTT assay; type: functional; conditions: UO-31, 48 h, values are per cent of control
Summary of the method: (§1)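 Single-dose screen in the NCI 60-cell-line panel, run according to the Developmental Therapeutics Program protocol (one-dose mean graph). The result is the growth percentage of treated cells relative to untreated control cells.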

LOX IMVI = assay: Cytotoxicity against human LOXIMVI cells at 10 uM after 48 hrs by MTT assay; type: functional; conditions: values are per cent of control
Summary of the method: (§2)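 Single-dose screen on the NCI 60-cell-line panel, run to the Developmental Therapeutics Program protocol (one-dose mean graph). Each value is the growth percentage of treated cells against untreated control cells.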

M14 = assay: Cytotoxicity against human M14 cells at 10 uM after 48 hrs by MTT assay; type: functional; conditions: M14, 48 h, values are per cent of control; summary of the method: as §2
Malme-3M = assay: Cytotoxicity against human MALME3M cells at 10 uM after 48 hrs by MTT assay; type: functional; conditions: values are per cent of control; summary of the method: as §2
SK-MEL-2 = assay: Cytotoxicity against human SK-MEL-2 cells at 10 uM after 48 hrs by MTT assay; type: functional; conditions: SK-MEL-2, 48 h, values are per cent of control; summary of the method: as §2
SK-MEL-28 = assay: Cytotoxicity against human SK-MEL-28 cells at 10 uM after 48 hrs by MTT assay; type: functional; conditions: SK-MEL-28, 48 h, values are per cent of control; summary of the method: as §2
SK-MEL-5 = assay: Cytotoxicity against human SK-MEL-5 cells at 10 uM after 48 hrs by MTT assay; type: functional; conditions: SK-MEL-5, 48 h, values are per cent of control; summary of the method: as §2
UACC-62 = assay: Cytotoxicity against human UACC62 cells at 10 uM after 48 hrs by MTT assay; type: functional; conditions: UACC-62, 48 h, values are per cent of control; summary of the method: as §1
SF-268 = assay: Cytotoxicity against human SF268 cells at 10 uM after 48 hrs by MTT assay; type: functional; conditions: SF-268, 48 h, values are per cent of control; summary of the method: as §2
SNB-19 = assay: Cytotoxicity against human SNB19 cells at 10 uM after 48 hrs by MTT assay; type: functional; conditions: SNB-19, 48 h, values are per cent of control; summary of the method: as §2
[1] = Cytotoxicity against human H1299 cells at 100 uM after 48 hrs by MTT assay realtive to control; type: functional; conditions: NCI-H1299, 48 h
Summary of the method: (§3)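 H1299 non-small-cell lung cells were kept in RPMI 1640 with 10% FBS and penicillin/streptomycin at 37 °C under 5% CO2. About 2 × 10^3 cells per well were pre-incubated for 24 h. Compound was added from freshly made DMSO solution diluted in complete medium and left for 48 h. MTT was then added for 4 h at 37 °C, followed by 20% SDS/50% DMF lysis buffer for 16 h at 37 °C, and absorbance read at 550 nm.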

[2] = Cytotoxicity against human H1299 cells at 10 uM after 48 hrs by MTT assay realtive to control; type: functional; conditions: NCI-H1299, 48 h; summary of the method: as §3
[3] = Cytotoxicity against human TERT immortalized BJ1 cells at 1 uM after 48 hrs by MTT assay relative to control; type: cell-based, BJ
Summary of the method: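 hTERT-immortalized BJ1 fibroblasts were grown in DMEM with 10% FCS, 1 mM pyruvate and 4 mM […]. Cells (about 2 × 10^3 per well) were seeded and held 24 h at 37 °C. Compounds were freshly dissolved in DMSO, diluted into medium and left on the cells 48 h. MTT was added for 4 h, then SDS/DMF lysis buffer for 16 h. Absorbance was read at 550 nm and expressed relative to untreated cells (100%).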

NCI-H226 = assay: Cytotoxicity against human NCI-H226 cells at 10 uM after 48 hrs by MTT assay; type: functional; conditions: NCI-H226, 48 h; summary of the method: as §2
KM12 = assay: Cytotoxicity against human KM12 cells at 10 uM after 48 hrs by MTT assay; type: functional; conditions: KM12, 48 h; summary of the method: as §2
SW-620 = assay: Cytotoxicity against human SW620 cells at 10 uM after 48 hrs by MTT assay; type: functional; conditions: SW-620, 48 h, values are per cent of control; summary of the method: as §1
BT-549 = assay: Cytotoxicity against human BT549 cells at 10 uM after 48 hrs by MTT assay; type: functional; conditions: BT-549, 48 h; summary of the method: as §2
Hs-578T = assay: Cytotoxicity against human HS578T cells at 10 uM after 48 hrs by MTT assay; type: functional; conditions: values are per cent of control; summary of the method: as §2
MDA-MB-231 = assay: Cytotoxicity against human MDA-MB-231/ATCC cells at 10 uM after 48 hrs by MTT assay; type: functional; conditions: MDA-MB-231, 48 h; summary of the method: as §2
MDA-MB-435 = assay: Cytotoxicity against human MDA-MB-435 cells at 10 uM after 48 hrs by MTT assay; type: functional; conditions: MDA-MB-435, 48 h; summary of the method: as §2
NCI/ADR-RES = assay: Cytotoxicity against human NCI/ADR-RES cells at 10 uM after 48 hrs by MTT assay; type: functional; summary of the method: as §2
T47D = assay: Cytotoxicity against human T47D cells at 10 uM after 48 hrs by MTT assay; type: functional; summary of the method: as §1
OVCAR-4 = assay: Cytotoxicity against human OVCAR4 cells at 10 uM after 48 hrs by MTT assay; type: functional; conditions: OVCAR-4, 48 h; summary of the method: as §2
OVCAR-5 = assay: Cytotoxicity against human OVCAR5 cells at 10 uM after 48 hrs by MTT assay; type: functional; conditions: OVCAR-5, 48 h; summary of the method: as §2
SK-OV-3 = assay: Cytotoxicity against human SKOV3 cells at 10 uM after 48 hrs by MTT assay; type: functional; conditions: SK-OV-3, 48 h; summary of the method: as §2
HL-60 = assay: Cytotoxicity against human HL60 cells at 10 uM after 48 hrs by MTT assay; type: functional; conditions: HL-60, 48 h; summary of the method: as §2
A498 = assay: Cytotoxicity against human A498 cells at 10 uM after 48 hrs by MTT assay; type: functional; conditions: A498, 48 h; summary of the method: as §2
ACHN = assay: Cytotoxicity against human ACHN cells at 10 uM after 48 hrs by MTT assay; type: functional; summary of the method: as §2
HCT-29 = assay: Growth percent of human HCT29 cells at 10 uM after 48 hrs by MTT assay; conditions: HCT-29, 48 h
HCC 2998 = assay: Growth percent of human HCC2998 cells at 10 uM after 48 hrs by MTT assay; conditions: HCC 2998, 48 h
NCI-H522 = assay: Growth percent of human NCI-H522 cells at 10 uM after 48 hrs by MTT assay; conditions: NCI-H522, 48 h
[4] = target: T1, Telomerase reverse transcriptase (Homo sapiens, UniProt O14746); assay: Effect on human TERT expressed in H1299 cells at 1 uM after 24 hrs by SEAP assay relative to control
[5] = target: T1, Telomerase reverse transcriptase; assay: Effect on human TERT expressed in BJ1 cells at 100 uM after 24 hrs by SEAP assay relative to control; conditions: BJ
[6] = target: T1, Telomerase reverse transcriptase; assay: Effect on human TERT expressed in BJ1 cells at 1 uM after 24 hrs by SEAP assay realtive to control; conditions: BJ

T1 sequence (O14746 whole entry): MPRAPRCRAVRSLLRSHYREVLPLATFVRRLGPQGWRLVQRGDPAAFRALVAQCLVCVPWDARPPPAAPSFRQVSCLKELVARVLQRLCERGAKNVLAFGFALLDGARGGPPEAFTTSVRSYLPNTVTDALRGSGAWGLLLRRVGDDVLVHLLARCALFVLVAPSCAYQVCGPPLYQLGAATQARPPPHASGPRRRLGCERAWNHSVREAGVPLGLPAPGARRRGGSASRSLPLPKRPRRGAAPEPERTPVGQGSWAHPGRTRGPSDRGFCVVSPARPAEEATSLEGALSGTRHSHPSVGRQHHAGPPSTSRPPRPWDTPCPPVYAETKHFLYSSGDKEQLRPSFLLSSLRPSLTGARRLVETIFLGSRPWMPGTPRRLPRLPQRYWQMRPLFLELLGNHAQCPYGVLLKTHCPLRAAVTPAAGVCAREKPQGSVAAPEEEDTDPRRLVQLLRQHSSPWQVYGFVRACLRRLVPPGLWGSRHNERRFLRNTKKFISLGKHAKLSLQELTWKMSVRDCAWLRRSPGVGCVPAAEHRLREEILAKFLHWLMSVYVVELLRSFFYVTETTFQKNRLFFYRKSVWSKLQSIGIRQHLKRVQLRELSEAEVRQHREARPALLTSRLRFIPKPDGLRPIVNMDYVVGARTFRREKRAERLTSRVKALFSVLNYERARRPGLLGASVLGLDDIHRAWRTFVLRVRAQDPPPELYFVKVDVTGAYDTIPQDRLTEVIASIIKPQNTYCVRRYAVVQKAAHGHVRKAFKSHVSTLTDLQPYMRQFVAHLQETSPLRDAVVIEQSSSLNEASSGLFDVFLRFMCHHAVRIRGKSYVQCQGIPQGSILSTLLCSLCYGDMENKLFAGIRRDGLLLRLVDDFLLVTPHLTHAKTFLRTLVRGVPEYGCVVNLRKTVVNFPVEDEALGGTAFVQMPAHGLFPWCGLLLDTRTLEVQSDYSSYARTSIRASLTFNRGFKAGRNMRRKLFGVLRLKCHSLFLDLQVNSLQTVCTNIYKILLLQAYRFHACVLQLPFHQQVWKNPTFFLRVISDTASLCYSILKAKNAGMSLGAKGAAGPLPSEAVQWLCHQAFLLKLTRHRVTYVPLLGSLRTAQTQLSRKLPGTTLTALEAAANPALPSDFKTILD

O=C(CCN1CCCC1)Nc1ccc2c(c1)C(=O)c1cc(NC(=O)CCN3CCCC3)ccc1C2=O
growth, % of control at 10 µM (UO-31): 5.27%
growth, % of control at 10 µM (LOX IMVI): 30.7%
growth, % of control at 10 µM (M14): 53.9%
growth, % of control at 10 µM (Malme-3M): 47%
growth, % of control at 10 µM (SK-MEL-2): -45.2%
growth, % of control at 10 µM (SK-MEL-28): 15%
growth, % of control at 10 µM (SK-MEL-5): 56.9%
growth, % of control at 10 µM (UACC-62): 42.7%
growth, % of control at 10 µM (SF-268): 26.7%
growth, % of control at 10 µM (SNB-19): 67%
viability at 100 µM [1]: 12%
viability at 10 µM [2]: 54%
viability at 48 h, 1 µM [3]: 82%
growth percent at 10 µM (NCI-H226): 41.1%
growth percent at 10 µM (KM12): 32.5%
growth, % of control at 10 µM (SW-620): 20%
growth percent at 10 µM (BT-549): 76.9%
growth, % of control at 10 µM (Hs-578T): 5.26%
growth percent at 10 µM (MDA-MB-231): 30.5%
growth percent at 10 µM (MDA-MB-435): 68.8%
growth percent at 10 µM (NCI/ADR-RES): 80.6%
growth percent at 10 µM (T47D): 59%
growth percent at 10 µM (OVCAR-4): 49.8%
growth percent at 10 µM (OVCAR-5): 18.8%
growth percent at 10 µM (SK-OV-3): 27.1%
growth percent at 10 µM (HL-60): 85.8%
growth percent at 10 µM (A498): -0.91%
growth percent at 10 µM (ACHN): 29.6%
growth percent at 10 µM (HCT-29): 19.5%
growth percent at 10 µM (HCC 2998): 20%
growth percent at 10 µM (NCI-H522): 29.2%
residual activity [4]: 73%
residual activity [5]: 109%

CN(C)CC(=O)Nc1ccc2c(c1)C(=O)c1cc(NC(=O)CN(C)C)ccc1C2=O
growth, % of control at 10 µM (UO-31): -82.5%
growth, % of control at 10 µM (LOX IMVI): -52.3%
growth, % of control at 10 µM (M14): 75%
growth, % of control at 10 µM (Malme-3M): 96.2%
growth, % of control at 10 µM (SK-MEL-2): -30.4%
growth, % of control at 10 µM (SK-MEL-28): 32.1%
growth, % of control at 10 µM (SK-MEL-5): 82.6%
growth, % of control at 10 µM (UACC-62): 22.3%
growth, % of control at 10 µM (SF-268): 64.9%
growth, % of control at 10 µM (SNB-19): 79.6%
viability at 100 µM [1]: 15%
viability at 10 µM [2]: 55%
viability at 48 h, 1 µM [3]: 96%
growth percent at 10 µM (NCI-H226): 89.1%
growth, % of control at 10 µM (KM12; values are per cent of control): 67%
growth, % of control at 10 µM (SW-620): 23.4%
growth percent at 10 µM (BT-549): 85.4%
growth, % of control at 10 µM (Hs-578T): -6.11%
growth percent at 10 µM (MDA-MB-231): 4.49%
growth percent at 10 µM (MDA-MB-435): 68.4%
growth percent at 10 µM (NCI/ADR-RES): 47.8%
growth percent at 10 µM (T47D): 24.6%
growth percent at 10 µM (OVCAR-4): 45.7%
growth percent at 10 µM (OVCAR-5): 73.2%
growth percent at 10 µM (SK-OV-3): 70.3%
growth percent at 10 µM (HL-60): -65%
growth percent at 10 µM (A498): -6.39%
growth percent at 10 µM (ACHN): 66.4%
growth percent at 10 µM (HCT-29): 11.7%
growth percent at 10 µM (HCC 2998): -74%
growth percent at 10 µM (NCI-H522): 61.8%
residual activity [6]: 96%
residual activity [4]: 87%
residual activity [5]: 3%
